Experiment: Safety and tolerability
Format: in vivo, human
Method in brief: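 Patients (enrolled January 2015–February 2016) received oral test compound in four cohorts: 160, 320 or 480 mg QD, or 300 mg BID. Dosing continued until progression, unacceptable AEs or consent withdrawal. AEs were graded by CTCAE v4.0, alongside laboratory tests, vital signs and ECGs. The safety population was all patients receiving ≥1 dose.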

[1] = Japanese patients with B‐cell NHL and CLL

CC#CC(=O)N1CC[C@@H](n2c(=O)n(-c3ccc(Oc4ccccc4)cc3)c3c(N)ncnc32)C1 [tirabrutinib]
Myalgia, Any grade (320 mg QD N = 3): 0 n (%) | Myalgia, Grade ≥3 (320 mg QD N = 3): 0 n (%) | Nasopharyngitis, Any grade (320 mg QD N = 3): 0 n (%) | Nasopharyngitis, Grade ≥3 (320 mg QD N = 3): 0 n (%) | Nausea, Any grade (320 mg QD N = 3): 0 n (%) | Nausea, Grade ≥3 (320 mg QD N = 3): 0 n (%) | Neutropenia, Any grade (320 mg QD N = 3): 2 (66.7) n (%) | Neutropenia, Grade ≥3 (320 mg QD N = 3): 2 (66.7) n (%) | Pharyngitis, Any grade (320 mg QD N = 3): 0 n (%) | Pharyngitis, Grade ≥3 (320 mg QD N = 3): 0 n (%) | Pyrexia, Any grade (320 mg QD N = 3): 0 n (%) | Pyrexia, Grade ≥3 (320 mg QD N = 3): 0 n (%) | Rash, Any grade (320 mg QD N = 3): 2 (66.7) n (%) | Rash, Grade ≥3 (320 mg QD N = 3): 0 n (%) | Thrombocytopenia, Any grade (320 mg QD N = 3): 1 (33.3) n (%) | Thrombocytopenia, Grade ≥3 (320 mg QD N = 3): 0 n (%) | Upper respiratory tract inflammation, Any grade (320 mg QD N = 3): 1 (33.3) n (%) | Upper respiratory tract inflammation, Grade ≥3 (320 mg QD N = 3): 0 n (%) | Vomiting, Any grade (320 mg QD N = 3): 1 (33.3) n (%) | Vomiting, Grade ≥3 (320 mg QD N = 3): 0 n (%) | All AEs, Any grade (480 mg QD N = 4): 4 (100.0) n (%) | All AEs, Grade ≥3 (480 mg QD N = 4): 2 (50.0) n (%) | Anemia, Any grade (480 mg QD N = 4): 2 (50.0) n (%) | Anemia, Grade ≥3 (480 mg QD N = 4): 1 (25.0) n (%) | Arthralgia, Any grade (480 mg QD N = 4): 0 n (%) | Arthralgia, Grade ≥3 (480 mg QD N = 4): 0 n (%) | Aspartate aminotransferase increased, Any grade (480 mg QD N = 4): 1 (25.0) n (%) | Aspartate aminotransferase increased, Grade ≥3 (480 mg QD N = 4): 0 n (%) | Constipation, Any grade (480 mg QD N = 4): 1 (25.0) n (%) | Constipation, Grade ≥3 (480 mg QD N = 4): 0 n (%) | Cystitis, Any grade (480 mg QD N = 4): 0 n (%) | Cystitis, Grade ≥3 (480 mg QD N = 4): 0 n (%) | Diarrhea, Any grade (480 mg QD N = 4): 0 n (%) | Diarrhea, Grade ≥3 (480 mg QD N = 4): 0 n (%) | Dysgeusia, Any grade (480 mg QD N = 4): 1 (25.0) n (%) | Dysgeusia, Grade ≥3 (480 mg QD N = 4): 0 n (%) | Gamma‐glutamyltransferase increased, Any grade (480 mg QD N = 4): 0 n (%) | Gamma‐glutamyltransferase increased, Grade ≥3 (480 mg QD N = 4): 0 n (%) | Headache, Any grade (480 mg QD N = 4): 0 n (%) | Headache, Grade ≥3 (480 mg QD N = 4): 0 n (%) | Hypokalemia, Any grade (480 mg QD N = 4): 2 (50.0) n (%) | Hypokalemia, Grade ≥3 (480 mg QD N = 4): 0 n (%) | Hypophosphatemia, Any grade (480 mg QD N = 4): 2 (50.0) n (%) | Hypophosphatemia, Grade ≥3 (480 mg QD N = 4): 1 (25.0) n (%) | Insomnia, Any grade (480 mg QD N = 4): 0 n (%) | Insomnia, Grade ≥3 (480 mg QD N = 4): 0 n (%) | Leukopenia, Any grade (480 mg QD N = 4): 0 n (%) | Leukopenia, Grade ≥3 (480 mg QD N = 4): 0 n (%) | Lymphopenia, Any grade (480 mg QD N = 4): 1 (25.0) n (%) | Lymphopenia, Grade ≥3 (480 mg QD N = 4): 0 n (%) | Malaise, Any grade (480 mg QD N = 4): 1 (25.0) n (%) | Malaise, Grade ≥3 (480 mg QD N = 4): 0 n (%) | Myalgia, Any grade (480 mg QD N = 4): 0 n (%) | Myalgia, Grade ≥3 (480 mg QD N = 4): 0 n (%) | Nasopharyngitis, Any grade (480 mg QD N = 4): 0 n (%) | Nasopharyngitis, Grade ≥3 (480 mg QD N = 4): 0 n (%) | Nausea, Any grade (480 mg QD N = 4): 1 (25.0) n (%) | Nausea, Grade ≥3 (480 mg QD N = 4): 0 n (%) | Neutropenia, Any grade (480 mg QD N = 4): 1 (25.0) n (%) | Neutropenia, Grade ≥3 (480 mg QD N = 4): 1 (25.0) n (%) | Pharyngitis, Any grade (480 mg QD N = 4): 0 n (%) | Pharyngitis, Grade ≥3 (480 mg QD N = 4): 0 n (%) | Pyrexia, Any grade (480 mg QD N = 4): 0 n (%) | Pyrexia, Grade ≥3 (480 mg QD N = 4): 0 n (%) | Rash, Any grade (480 mg QD N = 4): 2 (50.0) n (%) | Rash, Grade ≥3 (480 mg QD N = 4): 0 n (%) | Thrombocytopenia, Any grade (480 mg QD N = 4): 1 (25.0) n (%) | Thrombocytopenia, Grade ≥3 (480 mg QD N = 4): 0 n (%) | Upper respiratory tract inflammation, Any grade (480 mg QD N = 4): 0 n (%) | Upper respiratory tract inflammation, Grade ≥3 (480 mg QD N = 4): 0 n (%) | Vomiting, Any grade (480 mg QD N = 4): 2 (50.0) n (%) | Vomiting, Grade ≥3 (480 mg QD N = 4): 0 n (%) | Patients with DLT (grade 3 pneumonitis) (Cohort 4 (300 mg BID), WM patient): 1 patient | Tolerability [1]: well tolerated | Tolerability confirmed up to (dose) [1]: up to 300 mg BID | Tolerability (Japanese patients with B‐cell NHL and CLL, listed as Tirabrutinib): generally well tolerated | Serious AEs reported as study drug‐related (Mallory‐Weiss syndrome, de novo reactivation of HBV, acute myeloid leukemia, pneumonitis (1 patient each)): 4 | All AEs, Any grade (Total (all cohorts) N = 17): 17 (100.0) n (%) | All AEs, Grade ≥3 (Total (all cohorts) N = 17): 8 (47.1) n (%) | Anemia, Any grade (Total (all cohorts) N = 17): 3 (17.6) n (%) | Anemia, Grade ≥3 (Total (all cohorts) N = 17): 2 (11.8) n (%) | Arthralgia, Any grade (Total (all cohorts) N = 17): 3 (17.6) n (%) | Arthralgia, Grade ≥3 (Total (all cohorts) N = 17): 0 n (%) | Aspartate aminotransferase increased, Any grade (Total (all cohorts) N = 17): 2 (11.8) n (%) | Aspartate aminotransferase increased, Grade ≥3 (Total (all cohorts) N = 17): 0 n (%) | Constipation, Any grade (Total (all cohorts) N = 17): 3 (17.6) n (%) | Constipation, Grade ≥3 (Total (all cohorts) N = 17): 0 n (%) | Cystitis, Any grade (Total (all cohorts) N = 17): 2 (11.8) n (%) | Cystitis, Grade ≥3 (Total (all cohorts) N = 17): 0 n (%) | Diarrhea, Any grade (Total (all cohorts) N = 17): 3 (17.6) n (%) | Diarrhea, Grade ≥3 (Total (all cohorts) N = 17): 0 n (%) | Dysgeusia, Any grade (Total (all cohorts) N = 17): 2 (11.8) n (%) | Dysgeusia, Grade ≥3 (Total (all cohorts) N = 17): 0 n (%) | Gamma‐glutamyltransferase increased, Any grade (Total (all cohorts) N = 17): 2 (11.8) n (%) | Gamma‐glutamyltransferase increased, Grade ≥3 (Total (all cohorts) N = 17): 0 n (%) | Headache, Any grade (Total (all cohorts) N = 17): 2 (11.8) n (%) | Headache, Grade ≥3 (Total (all cohorts) N = 17): 0 n (%) | Hypokalemia, Any grade (Total (all cohorts) N = 17): 2 (11.8) n (%) | Hypokalemia, Grade ≥3 (Total (all cohorts) N = 17): 0 n (%) | Hypophosphatemia, Any grade (Total (all cohorts) N = 17): 2 (11.8) n (%) | Hypophosphatemia, Grade ≥3 (Total (all cohorts) N = 17): 1 (5.9) n (%) | Insomnia, Any grade (Total (all cohorts) N = 17): 3 (17.6) n (%) | Insomnia, Grade ≥3 (Total (all cohorts) N = 17): 0 n (%) | Leukopenia, Any grade (Total (all cohorts) N = 17): 2 (11.8) n (%) | Leukopenia, Grade ≥3 (Total (all cohorts) N = 17): 2 (11.8) n (%) | Lymphopenia, Any grade (Total (all cohorts) N = 17): 2 (11.8) n (%) | Lymphopenia, Grade ≥3 (Total (all cohorts) N = 17): 1 (5.9) n (%) | Malaise, Any grade (Total (all cohorts) N = 17): 3 (17.6) n (%) | Malaise, Grade ≥3 (Total (all cohorts) N = 17): 0 n (%) | Myalgia, Any grade (Total (all cohorts) N = 17): 2 (11.8) n (%) | Myalgia, Grade ≥3 (Total (all cohorts) N = 17): 0 n (%) | Nasopharyngitis, Any grade (Total (all cohorts) N = 17): 2 (11.8) n (%) | Nasopharyngitis, Grade ≥3 (Total (all cohorts) N = 17): 0 n (%) | Nausea, Any grade (Total (all cohorts) N = 17): 3 (17.6) n (%) | Nausea, Grade ≥3 (Total (all cohorts) N = 17): 0 n (%) | Neutropenia, Any grade (Total (all cohorts) N = 17): 4 (23.5) n (%) | Neutropenia, Grade ≥3 (Total (all cohorts) N = 17): 4 (23.5) n (%) | Pharyngitis, Any grade (Total (all cohorts) N = 17): 2 (11.8) n (%) | Pharyngitis, Grade ≥3 (Total (all cohorts) N = 17): 0 n (%) | Pyrexia, Any grade (Total (all cohorts) N = 17): 2 (11.8) n (%) | Pyrexia, Grade ≥3 (Total (all cohorts) N = 17): 0 n (%) | Rash, Any grade (Total (all cohorts) N = 17): 6 (35.3) n (%) | Rash, Grade ≥3 (Total (all cohorts) N = 17): 0 n (%) | Thrombocytopenia, Any grade (Total (all cohorts) N = 17): 2 (11.8) n (%) | Thrombocytopenia, Grade ≥3 (Total (all cohorts) N = 17): 0 n (%) | Upper respiratory tract inflammation, Any grade (Total (all cohorts) N = 17): 2 (11.8) n (%) | Upper respiratory tract inflammation, Grade ≥3 (Total (all cohorts) N = 17): 0 n (%) | Vomiting, Any grade (Total (all cohorts) N = 17): 5 (29.4) n (%) | Vomiting, Grade ≥3 (Total (all cohorts) N = 17): 0 n (%) | Tirabrutinib‐induced lymphocytosis (all patients): no tirabrutinib‐induced lymphocytosis observed | Anemia, grade ≥3 (grade 3 or 4) (all patients N = 17): 11.8% | Leukopenia, grade ≥3 (grade 3 or 4) (all patients N = 17): 11.8% | Neutropenia, grade ≥3 (grade 3 or 4) (all patients N = 17): 23.5% | Patients who developed grade ≥3 AEs (all patients N = 17): 47.1% | Patients with serious AEs (all patients N = 17): 7 patients | Maximum tolerated dose (MTD) (cohorts 160, 320, 480 mg QD and 300 mg BID): not reached

— paper PMC6500982 (Cancer Science, 2019)
